A selection: hits, their analogues and other compounds. The true share with any hit is near 3.1%.
CHO parental Ca = signal in parental CHO cells, OX1R antagonist counter-screen. parental CHO-K1, ATP-induced calcium, Fluo-8 fluorescence. inhibition, % at 5.6 µM. hit rate 0.63% among 330,000. AID 463079;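 active means inhibition above that plate's mean sample inhibition plus 3 SD, cut at about 26% in these data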;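 further: 0% = ATP-challenged DMSO wells and 100% = DMSO wells without ATP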
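Test system: untransfected parental CHO cell line. Compound: one dose, 5.6 µM nominal. Detection: intracellular calcium via Fluo-8 no-wash fluorescent dye. Measure: % inhibition. Benchmarks: ATP-challenged DMSO wells low, unchallenged DMSO wells high.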
OX1R antag-1 = human HCRTR1 antagonism | CHO/OX1R cells, Fluo-8 calcium fluorescence, orexin A | hit rate 0.43% among 330,000 | inhibition, % at 5 µM | AID 434989;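 active means inhibition above its plate's threshold, mean inhibition of all tested compounds on the plate plus 3 SD, cut at about 37% in these data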;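 further: 0% = orexin A challenge wells and 100% = SB-334867-A antagonist wells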
GPR7 antagonist = human neuropeptides B/W receptor 1 antagonism | P48145 | hit rate 1.1% among 290,000 | inhibition, % at 4.4 µM | GPR7-expressing cells, fluorescence antagonist assay; in the data active means inhibition above about 16%, passing the limit was not always enough;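 further: cells stimulated with the agonist NPW; 0% = agonist with vehicle and 100% = vehicle without agonist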
Target sequence (P48145 whole entry, looked up): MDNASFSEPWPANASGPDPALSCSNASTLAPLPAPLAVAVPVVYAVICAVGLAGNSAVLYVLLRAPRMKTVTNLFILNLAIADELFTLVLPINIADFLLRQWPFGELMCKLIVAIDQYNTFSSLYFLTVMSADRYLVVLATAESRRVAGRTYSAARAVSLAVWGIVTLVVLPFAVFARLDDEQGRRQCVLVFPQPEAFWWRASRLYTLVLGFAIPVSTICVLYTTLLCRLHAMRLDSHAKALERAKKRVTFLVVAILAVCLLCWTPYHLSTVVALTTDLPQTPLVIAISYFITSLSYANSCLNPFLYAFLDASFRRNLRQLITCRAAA
OX1R antag-2 = OX1R (human) antagonism. OX1R-expressing cells, FRET antagonist read-out. inhibition, % at 6.6 µM. hit rate 1.8% among 330,000. AID 485270; in the data active means inhibition mostly above about 38%, no sharp cut-off; inactive means mostly below about 40%;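 further: 0% = agonist challenge alone and 100% = reference antagonist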
GalR3 antagonist = blocks the human galanin receptor 3; inhibition, % at 3 µM; O60755; AID 651719; hit rate 0.44% among 360,000; HEK293 GalR3-CNG cAMP membrane potential fluorescence; galR3 body fused to GalR1 C-terminus;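 active means inhibition above the screen-wide average plus 3 SD, cut at about 13% in these data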;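 further: forskolin and galanin both at EC90 stimulate the cells; cAMP rise reported by CNG channel membrane potential dye signal; 0% = forskolin plus galanin with DMSO and 100% = forskolin alone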
Target sequence (O60755 1-299 limits assumed): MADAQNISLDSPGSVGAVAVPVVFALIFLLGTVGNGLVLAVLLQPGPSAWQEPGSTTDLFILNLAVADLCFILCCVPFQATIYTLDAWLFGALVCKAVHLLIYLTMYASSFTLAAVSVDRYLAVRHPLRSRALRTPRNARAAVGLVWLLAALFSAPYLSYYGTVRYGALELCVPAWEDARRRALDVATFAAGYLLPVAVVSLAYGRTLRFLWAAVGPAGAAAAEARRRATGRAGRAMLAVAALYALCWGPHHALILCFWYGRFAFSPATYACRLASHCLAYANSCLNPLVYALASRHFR
GPR7 antag conf = confirmation of human GPR7 antagonists; shares compounds with GPR7 antagonist; AID 1952; GPR7-expressing cells, calcium fluorescence antagonist mode; inhibition, % at 4.4 µM; hit rate 52% among 2,400; in the data active means inhibition above about 24%;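 further: stimulated with the GPR7 agonist NPW; 0% = agonist plus vehicle and 100% = vehicle alone without agonist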
MCHR1 antagonist = antagonizes human MCHR1, a GPR7 antagonist counter-screen; shares compounds with GPR7 antagonist; MCHR1-expressing cells, fluorescence antagonist assay; inhibition, % at 4.4 µM; hit rate 62% among 2,400; AID 2148; in the data active means inhibition above about 22%;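 further: 0% = vehicle with agonist and 100% = vehicle without agonist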
Numbers without * were called inactive; · = no result shown.

SMILES | CHO parental Ca | OX1R antag-1 | GPR7 antagonist | OX1R antag-2 | GalR3 antagonist | GPR7 antag conf | MCHR1 antagonist
CCCCn1c(N)c(N(CC(C)C)C(=O)c2ccc(COc3ccccc3)o2)c(=O)[nH]c1=O | -12 | -21 | 26* | 23 | -5 | 32* | 21
Cc1cc(C(=O)OCC(=O)NNC(=O)c2cccs2)ccc1[N+](=O)[O-] | -5 | 1 | · | 26 | -7 | · | ·
COc1cccc(-n2ccnc2SCC(=O)Nc2ccccc2F)c1 | 4 | -9 | 21* | 5 | 0 | 18 | 3
O=C(c1cccnc1)N1CCC2CC1c1c(Cl)cccc12 (configuration not stated) | · | · | · | · | -6 | · | ·
CCn1c(SCC(=O)Nc2ccc3[nH]c(=O)[nH]c3c2)nc2ccccc21 | -11 | 11 | · | 5 | -2 | · | ·
COc1cc(/C=C/C(C)=NNc2ccccc2)ccc1O | · | · | · | · | -2 | · | ·
COc1ccc(/C=C/C(=O)Nc2ccc(OC)nc2)cc1 | -1 | -4 | 0 | 10 | -2 | · | ·
CN1CCN(C2=Cc3ccccc3Sc3cc(F)c(Cl)cc32)CC1 | -6 | -13 | 27* | 8 | -12 | 38* | 58*
CN(c1ccccc1)S(=O)(=O)c1ccc(C(=O)NCCc2ccc(F)cc2)cc1 | -10 | -23 | 27* | 13 | -12 | 23 | 18
c1ccc(CN2CCCC3CC2c2ccccc23)cc1 (configuration not stated) | · | · | · | · | -7 | · | ·
O=C(NCC1CC1(Cl)Cl)Nc1ccc(Cl)c(Cl)c1 (configuration not stated) | 33* | 2 | 33* | 39 | -8 | 13 | 58*
CSc1nnc(N2C(=O)C(O)=C(C(=O)c3ccco3)C2c2ccccc2F)s1 (configuration not stated) | 1 | 5 | 23* | 8 | -1 | 3 | 10
O=[N+]([O-])c1ccc(N2CCN(c3cccc(Cl)c3)CC2)nc1 | -4 | -9 | 51* | 16 | -11 | 29* | 70*
COc1cccc(C(C(=O)NCc2ccccc2)N2CCN(CCN3CCOCC3)CC2)c1OC (configuration not stated) | · | · | · | · | -3 | · | ·
CNCCCOc1ccc(Cl)cc1C(C)(C)C | -2 | 2 | 25* | 11 | -10 | 41* | 48*
N#CC1(c2ccccc2)CCC(NCCc2ccccc2)CC1 (configuration not stated) | -10 | -57 | 40* | 7 | -14 | 7 | 2
Nc1ccn([C@@H]2O[C@H](CNC(=O)[C@@H](Cc3cccnc3)NC=O)[C@@H](O)[C@H]2O)c(=O)n1 | · | · | · | · | -7 | · | ·
COC(=O)[C@]12C[C@H](CC(=O)N3CCCC3)C(=O)N(CCC3=CCCCC3)C1=C[C@H](COCc1ccccc1)O[C@@H]2C | · | · | · | · | -6 | · | ·
CC(=O)N1CCN(C(c2ccccc2)c2nnnn2C(C)(C)C)CC1 (configuration not stated) | · | · | · | · | -5 | · | ·
COC(=O)[C@]12C[C@H](CC(=O)NCc3cccs3)C(=O)N(CCC3=CCCCC3)C1=C[C@H](C(C)(C)C)O[C@@H]2C | · | · | · | · | -5 | · | ·
Cc1cc(C(=O)N2CCC2(C)C(=O)NS(=O)(=O)c2cccc(Cl)c2)nn1C (configuration not stated) | · | · | · | · | -6 | · | ·
O=C(Oc1ccc(C(=S)N2CCOCC2)cc1)c1ccccc1F | -10 | 3 | 23 | 26 | -7 | · | ·
O=C(CSc1nnc(Cc2cccs2)n1Cc1ccco1)Nc1ccc(Cl)cc1Cl | -8 | -35 | 28* | 31 | -7 | 31* | 34*
FC(F)C(F)(F)c1cc(-c2ccc(Cl)cc2)n[nH]1 | 56* | 73* | 30* | 2 | 1 | 32* | 44*
CCCS(=O)(=O)c1ccc(COC(=O)Cc2ccc([N+](=O)[O-])cc2)cc1 | 4 | -8 | 28* | 24 | -7 | 25* | 25*
SMILES | CHO parental Ca | OX1R antag-1 | GPR7 antagonist | OX1R antag-2 | GalR3 antagonist | GPR7 antag conf | MCHR1 antagonist
OC(CNCc1ccc(F)cc1)(c1ccc(F)cc1)c1ccc(F)cc1 | -13 | -13 | 34* | 23 | -7 | 29* | 30*
Cc1ccc(S(=O)(=O)CCC(=O)Nc2cccc([N+](=O)[O-])c2)cc1 | -10 | -11 | -13 | 15 | 1 | · | ·
COc1ccc(CCNC(=O)Cc2ccc([N+](=O)[O-])cc2)cc1OC | -12 | -10 | -9 | 5 | -3 | · | ·
CCCCN(C(=O)c1ccccc1OCc1ccc(F)cc1)c1c(N)n(CCC)c(=O)[nH]c1=O | -23 | 11 | 30* | 66* | -2 | 16 | 9
O=C1CCC(C(=O)N(Cc2ccco2)C2(C(=O)NC3CCCC3)CCCCC2)N1 (configuration not stated) | -10 | -9 | 28* | 1 | · | 22 | 17
O=C(Nc1ccccc1N1CCN(c2ccccc2)CC1)c1ccccc1 | -28 | -35 | 22* | 11 | -10 | 22 | 45*
CCCCCCCCCC(=O)NNC(=O)c1c(O)c2ccccc2n(CCC)c1=O | 7 | -4 | 10 | 7 | -3 | · | ·
O=C(NCC(O)CO)c1ccc2[nH]c3ccccc3c2c1 (configuration not stated) | 3 | 11 | 26* | 27 | -1 | 0 | 15
Cc1cccc(N2CCN(CC(=O)Nc3ccc(S(=O)(=O)N4CCOCC4)cc3)CC2)c1C | 55* | 34 | 33* | 26 | -2 | 3 | 35*
CC1(C)CC(=O)C/C(=N/NC(=O)COc2ccc3ccccc3c2Br)C1 | -19 | -7 | 104* | 1 | -2 | -1 | 1
O=C1c2ccccc2-c2onc3c(N4CCN(CCO)CC4)cc(N4CCN(C(=O)c5ccco5)CC4)c1c23 | -16 | -22 | -14 | 39 | 0 | · | ·
COc1cc(CNC(C)(C)CO)cc(Br)c1OCc1ccc(Cl)cc1Cl | 14 | 16 | 29* | 1 | -6 | 57* | 57*
O=C(NC(Cc1ccccc1)C(=O)N1CCN(S(=O)(=O)c2ccccc2)CC1)c1ccccc1 (configuration not stated) | -29 | -10 | 22* | 23 | 1 | -8 | 4
CC1(C(=O)NS(=O)(=O)c2ccccc2)CCN1C(=O)COc1ccc(Cl)cc1 (configuration not stated) | · | · | · | · | 1 | · | ·
Cc1c(Cl)cccc1NC(=S)N(Cc1cccs1)C1CCCC1 | -6 | -8 | 23* | 26 | -7 | -2 | 27*
CCOc1ccc(NC(=O)CN2C(=O)NC(C)(c3ccc(OC(F)F)cc3)C2=O)cc1 (configuration not stated) | 21 | 32 | 75* | -9 | -7 | 81* | 74*
O=C(Nc1ccccc1C(=O)NCCN1CCOCC1)c1cccc([N+](=O)[O-])c1 | -25 | -22 | -5 | 32 | 1 | · | ·
COc1ccc(/C=C2/CC/C(=C\c3ccc(OC)c(OC)c3OC)C2=O)c(OC)c1OC | -15 | -27 | 23* | 15 | -9 | -1 | 67*

Source: PubChem BioAssay
